In ChEMBL document CHEMBL2010801, “Semisynthesis and antimicrobial activity of novel guttiferone-A derivatives” (Bioorg Med Chem, 2012):
Converted amounts (≈) assume the structure as drawn. The source made the active and inactive calls. The rule behind the calls is not given here.

How the values were obtained:
[1] = test system: Salmonella typhimurium; test: Antimicrobial activity against Salmonella typhimurium ATCC 14028 after 24 hrs by broth microdilution method; format: functional
How it was run: (§1)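 Microplate broth microdilution with a serial dilution series of compounds, using chloramphenicol as the antibacterial control. Bacterial plates were incubated at 35 °C for 24 h.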

[2] = test system: Staphylococcus aureus; test: Antimicrobial activity against Staphylococcus aureus ATCC 6538 after 24 hrs by broth microdilution method; format: functional; settings: ATCC 6538, 24 h; for MIC50: read-out: MIC50; for MIC: read-out: MIC100; how it was run: as §1
[3] = test system: Candida albicans; test: Antifungal activity against Candida albicans ATCC 09548 after 24 hrs by broth microdilution method; format: functional
How it was run: (§2)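 Broth microdilution in microplates with a serial dilution series of compounds. Amphotericin B served as the fungicidal control and fluconazole as the fungistatic control. Yeast plates were incubated at 37 °C for 24 h.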

[4] = test system: Candida parapsilosis; test: Antifungal activity against Candida parapsilosis ATCC 69548 after 24 hrs by broth microdilution method; format: functional; how it was run: as §2
[5] = test system: Escherichia coli; test: Antimicrobial activity against Escherichia coli ATCC 25922 after 24 hrs by broth microdilution method; format: functional; how it was run: as §1
[6] = Cytotoxicity against human PBMC after 48 hrs by MTT assay; format: cell-based; settings: PBMC (peripheral blood mononuclear cells)
How it was run: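 Normal human PBMC from healthy volunteers were isolated by Ficoll-Hypaque density gradient and seeded at 2.4 × 10⁶ cells/mL. Compounds were added at 100 to 0.06 and cells held 48 h at 37 °C, 5% CO₂. MTT was then added for 4 h, formazan dissolved in DMSO and A560 read. Untreated cells were taken as 100% viability. CC50 was obtained by linear regression.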

[7] = test system: Staphylococcus aureus; test: Ratio of MIC100 for chloramphenicol to MIC100 of compound for Staphylococcus aureus ATCC 6538 after 24 hrs by broth microdilution method; format: functional
[8] = test system: Nannizzia gypsea; test: Antifungal activity against Microsporum gypseum after 48 hrs by broth microdilution method; format: functional
How it was run: (§3)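 Broth microdilution against filamentous fungi with serially diluted compounds. Amphotericin B (fungicidal) and fluconazole (fungistatic) were run as controls. Plates were incubated at 30 °C for 48 h.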

[9] = test system: Pseudomonas aeruginosa; test: Antimicrobial activity against Pseudomonas aeruginosa ATCC 9027 after 24 hrs by broth microdilution method; format: functional; how it was run: as §1
[10] = test system: Candida tropicalis; test: Antifungal activity against Candida tropicalis ATCC 750 after 24 hrs by broth microdilution method; format: functional; how it was run: as §2
[11] = test system: Nakaseomyces glabratus; test: Antifungal activity against Candida glabrata ATCC 90030 after 24 hrs by broth microdilution method; format: functional; how it was run: as §2
[12] = test system: Staphylococcus epidermidis; test: Antimicrobial activity against Staphylococcus epidermidis ATCC 12228 after 24 hrs by broth microdilution method; format: functional; how it was run: as §1
[13] = test system: Proteus mirabilis; test: Antimicrobial activity against Proteus mirabilis ATCC 25933 after 24 hrs by broth microdilution method; format: functional; how it was run: as §1
[14] = test system: Pichia kudriavzevii; test: Antifungal activity against Candida krusei ATCC 6258 after 24 hrs by broth microdilution method; format: functional; settings: for MIC50: ATCC 6258, 24 h; how it was run: as §2
[15] = test system: Cryptococcus neoformans; test: Antifungal activity against Cryptococcus neoformans ATCC 90012 after 24 hrs by broth microdilution method; format: functional; how it was run: as §2
[16] = test system: Trichophyton tonsurans; test: Antifungal activity against Trichophyton tonsurans after 48 hrs by broth microdilution method; format: functional; how it was run: as §3
[17] = test system: Bacillus cereus; test: Antimicrobial activity against Bacillus cereus ATCC 11778 after 24 hrs by broth microdilution method; format: functional; settings: for MIC: read-out: MIC100; how it was run: as §1
[18] = Salmonella enterica subsp. enterica serovar Typhimurium
[19] = ATCC 90012, 24 h, read-out: MIC50

SMILES | MIC50 [1, 18] | MIC100 [1, 18] | MIC50 [2] [µM] | MIC [2] [µM] | MIC50 [3] | MIC100 [3] | MIC50 [4] | MIC100 [4] | MIC100 [5] | MIC50 ([5]; ATCC 25922, 24 h) [µM] | CC50 at 48 h [6] [µM] | Ratio [7] | MIC50 [8] | MIC50 [9] | MIC100 [9] | MIC50 [10] | MIC100 [10] | MIC100 [11] | MIC100 [14] | MIC ([17]; ATCC 11778, 24 h) [µM] | further results
CC(C)=CCC[C@]1(C)[C@@H](CC=C(C)C)C[C@@]2(CC=C(C)C)C(=O)C(C(=O)c3ccc(OS(C)(=O)=O)c(OS(C)(=O)=O)c3)=C(O)[C@]1(CC=C(C)C)C2=O | inactive | inactive | 51 (≈ 38.7 µg/mL) | 3.29 (≈ 2.5 µg/mL) | inactive | inactive | inactive | inactive | inactive | 205 (≈ 156 µg/mL) | > 132 | 3.66 | inactive | inactive | inactive | inactive | inactive | inactive | inactive | 1.65 (≈ 1.25 µg/mL) | MIC100 [8]: inactive; MIC50 [12]: inactive; MIC100 [12]: inactive; MIC50 [13]: inactive; MIC100 [13]: inactive; MIC50 [14]: 52.7 µM (≈ 40 µg/mL); MIC100 [15]: inactive; MIC50 ([15]; ATCC 90012, 24 h): 52.7 µM (≈ 40 µg/mL); MIC50 [16]: 3290 µM (≈ 2500 µg/mL); MIC100 [16]: inactive; MIC50 ([17]; ATCC 11778, 24 h): 1650 µM (≈ 1250 µg/mL)
O=C(N[C@H](CO)[C@H](O)c1ccc([N+](=O)[O-])cc1)C(Cl)Cl [CHLORAMPHENICOL] |  |  | 6030 (≈ 1950 µg/mL) | 12 (≈ 3.89 µg/mL) |  |  |  |  |  | 1510 (≈ 487 µg/mL) |  |  |  |  |  |  |  |  |  | 77.4 (≈ 25 µg/mL) | MIC50 ([1]; Salmonella enterica, ATCC 14028, 24 h): 15.1 µM (≈ 4.88 µg/mL); MIC ([1]; Salmonella enterica, ATCC 14028, 24 h, read-out: MIC100): 6.03 µM (≈ 1.95 µg/mL); MIC ([5]; ATCC 25922, 24 h, read-out: MIC100): 12.1 µM (≈ 3.9 µg/mL); MIC50 ([9]; ATCC 9027, 24 h): 48.3 µM (≈ 15.6 µg/mL); MIC50 ([13]; ATCC 25933, 24 h): 24.1 µM (≈ 7.79 µg/mL); MIC ([13]; ATCC 25933, 24 h, read-out: MIC100): 48.3 µM (≈ 15.6 µg/mL); MIC50 ([17]; ATCC 11778, 24 h): 4820 µM (≈ 1560 µg/mL)
OC(Cn1cncn1)(Cn1cncn1)c1ccc(F)cc1F [FLUCONAZOLE] |  |  |  |  |  | inactive |  | inactive |  |  |  |  |  |  |  |  |  | inactive | inactive |  | MIC50 ([10]; ATCC 750, 24 h): 3260 µM (≈ 998 µg/mL); MIC50 [15, 19]: 6530 µM (≈ 2000 µg/mL)
CC(=O)Oc1ccc(C(=O)C2=C(O)[C@]3(CC=C(C)C)C[C@H](CC=C(C)C)[C@@](C)(CCC=C(C)C)[C@](CC=C(C)C)(C2=O)C3=O)cc1OC(C)=O | inactive | inactive | 56 (≈ 38.5 µg/mL) | 3.64 (≈ 2.5 µg/mL) | inactive | inactive | inactive | inactive | inactive | 1820 (≈ 1250 µg/mL) | 114 | 3.31 | inactive | inactive | inactive | inactive | inactive | inactive | inactive | 0.227 (≈ 0.156 µg/mL) | MIC50 [12]: inactive; MIC100 [12]: inactive; MIC50 [13]: inactive; MIC100 [13]: inactive; MIC50 ([14]; read-out: MIC50): 3640 µM (≈ 2500 µg/mL); MIC50 [15, 19]: 56 µM (≈ 38.5 µg/mL); MIC ([15]; ATCC 90012, 24 h, read-out: MIC100): 3.64 µM (≈ 2.5 µg/mL); MIC ([16]; read-out: MIC100): 3640 µM (≈ 2500 µg/mL); MIC50 [17]: inactive
